Experimental data collected from several papers.
Each line is one published result; the experiments were not run side by side.
Target: Serine/threonine-protein kinase ULK2 (ULK2, Homo sapiens, UniProt Q8IYT8)
One construct used (Q8IYT8 1-1036): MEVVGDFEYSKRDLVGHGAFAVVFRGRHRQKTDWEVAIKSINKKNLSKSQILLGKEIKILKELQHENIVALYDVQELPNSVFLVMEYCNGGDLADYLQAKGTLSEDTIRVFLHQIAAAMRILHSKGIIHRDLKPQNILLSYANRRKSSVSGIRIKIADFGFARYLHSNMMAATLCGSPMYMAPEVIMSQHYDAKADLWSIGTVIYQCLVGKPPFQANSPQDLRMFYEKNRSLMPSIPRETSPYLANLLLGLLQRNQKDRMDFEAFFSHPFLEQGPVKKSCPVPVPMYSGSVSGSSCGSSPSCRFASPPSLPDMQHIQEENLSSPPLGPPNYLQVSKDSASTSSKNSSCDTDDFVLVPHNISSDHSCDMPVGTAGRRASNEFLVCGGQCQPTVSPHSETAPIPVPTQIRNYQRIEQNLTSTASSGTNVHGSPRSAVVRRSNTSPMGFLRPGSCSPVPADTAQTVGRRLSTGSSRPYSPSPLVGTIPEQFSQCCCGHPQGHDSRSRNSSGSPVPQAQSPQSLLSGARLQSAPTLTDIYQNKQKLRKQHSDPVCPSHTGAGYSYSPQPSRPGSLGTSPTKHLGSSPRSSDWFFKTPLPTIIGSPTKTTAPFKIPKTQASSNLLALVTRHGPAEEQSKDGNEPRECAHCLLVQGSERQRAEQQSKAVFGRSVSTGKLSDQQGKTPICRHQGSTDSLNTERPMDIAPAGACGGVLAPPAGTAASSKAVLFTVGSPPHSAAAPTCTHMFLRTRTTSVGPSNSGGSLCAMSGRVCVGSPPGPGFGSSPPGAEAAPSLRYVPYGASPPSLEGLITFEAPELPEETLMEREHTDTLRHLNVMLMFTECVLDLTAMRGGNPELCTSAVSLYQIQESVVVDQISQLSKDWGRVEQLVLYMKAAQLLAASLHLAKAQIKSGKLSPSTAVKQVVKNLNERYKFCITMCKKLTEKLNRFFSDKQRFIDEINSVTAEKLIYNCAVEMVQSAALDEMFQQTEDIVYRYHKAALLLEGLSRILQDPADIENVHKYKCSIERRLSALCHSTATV

For `C#Cc1n[nH]c2c(-c3cn([C@@H](C)c4ccccc4)c(=O)[nH]c3=O)cc(F)cc12`, the inhibition was -3.5% (enzyme activity; inhibitor; 0.1 µM).
With `CC(C)(C)c1cc(C=C(C#N)C#N)cc(Br)c1O` the remaining activity was 103% (enzyme activity; inhibitor; 0.5 µM).
`COc1ncccc1-c1cnn2ccc(N3CCN(C(=O)OC(C)C)CC3)nc12` gave a remaining binding of 70% (binding; competition with immobilised ligand; 1 µM).
With `COc1cc(Nc2ncc(F)c(Nc3ccc4c(n3)NC(=O)C(C)(C)O4)n2)cc(OC)c1OC` the inhibition was 100% (binding; 10 µM).
With `Cc1nn(C)cc1-c1nc2c(N3CCN(Cc4ccc(Cl)cc4)CC3)c(Cl)cnc2[nH]1` the remaining binding was 100% (binding; competition with immobilised ligand; 1 µM).
`C#Cc1n[nH]c2c(-c3cn(C(C)c4ccccn4)c(=O)[nH]c3=O)cc(F)cc12` (stereo not drawn) has an inhibition of 8.6% (enzyme activity; inhibitor; 1 µM).
For `O=c1[nH]c2ccccc2n1C1CCN(Cc2ccc(-c3[nH]c4cc5ncnc5cc4nc3-c3ccccc3)cc2)CC1`, the remaining signal was 106% (cell-free assay; 0.5 µM).
With `Nc1ncc(-c2nc(N3CCOCC3)nc(N3CCOCC3)n2)c(C(F)F)n1` the remaining binding was 72% (binding; competition with immobilised ligand; 10 µM).
The remaining binding of `Cn1cncc1[C@](O)(COc1ccc(C#N)cc1-c1ccc(OC(F)(F)F)cc1)c1ccc(C#N)cc1` is reported as 100% (cell-free assay; competition with immobilised ligand; 1 µM).
